From ChEMBL document CHEMBL1122831, “Synthesis and structure-activity relationships of novel arylfluoroquinolone antibacterial agents” (1985)
Converted amounts (≈) assume the structure as drawn.

Key:
Assay type in all cases: functional
[1] = tested on: Klebsiella pneumoniae; experiment: Minimum inhibition concentration in vitro determined against Klebsiella pneumoniae 8045
Summary of the method: (§1)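 Agar dilution on brain-heart infusion (BHI) agar with twofold dilutions from a 2000 µg/mL stock, giving final test concentrations of 200-0.005 µg/mL. Organisms were grown overnight in BHI broth at 36 °C, and about 10⁴ organisms were inoculated per plate. Plates were incubated 18 h at 36 °C. MIC was the lowest concentration with no visible growth.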

[2] = tested on: Enterococcus faecium; experiment: Minimum inhibition concentration in vitro determined against Streptococcus faecium ATCC 8043; summary of the method: as §1
[3] = tested on: Acinetobacter; experiment: Minimum inhibition concentration in vitro determined against Acinetobacter sp CMX669; summary of the method: as §1
[4] = tested on: Streptococcus pyogenes; experiment: Minimum inhibition concentration in vitro determined against Streptococcus pyogenes 930; summary of the method: as §1
[5] = tested on: Escherichia coli; experiment: Minimum inhibition concentration in vitro determined against Escherichia coli juhl; settings: Escherichia coli; read-out: MIC; summary of the method: as §1
[6] = tested on: Staphylococcus aureus; experiment: Minimum inhibition concentration in vitro determined against Staphylococcus aureus ATCC 6538P; summary of the method: as §1
[7] = tested on: Staphylococcus aureus; experiment: Minimum inhibition concentration in vitro determined against Staphylococcus aureus CMX 686B; summary of the method: as §1
[8] = tested on: Pseudomonas aeruginosa; experiment: Minimum inhibition concentration in vitro determined against Pseudomona aeruginosa K799/WT; summary of the method: as §1
[9] = tested on: Pseudomonas aeruginosa; experiment: Minimum inhibition concentration in vitro determined against Pseudomona aeruginosa 5007; summary of the method: as §1
[10] = tested on: Staphylococcus epidermidis; experiment: Minimum inhibition concentration in vitro determined against Staphylococcus epidermidis 3519; summary of the method: as §1
[11] = tested on: Klebsiella aerogenes; experiment: Minimum inhibition concentration in vitro determined against Enterobacteri aerogenes ATCC 13048; summary of the method: as §1

SMILES | MIC [1] [µg/mL] | MIC [2] [µg/mL] | MIC [3] [µg/mL] | MIC [4] [µg/mL] | MIC [5] [µg/mL] | MIC [6] [µg/mL] | MIC [7] [µg/mL] | MIC [8] [µg/mL] | MIC [9] [µg/mL] | MIC [10] [µg/mL] | MIC [11] [µg/mL]
CN1CCN(c2cc3c(cc2F)c(=O)c(C(=O)O)cn3-c2ccc(F)cc2F)CC1 | 0.1 (≈ 0.24 µM) | 0.78 (≈ 1.87 µM) | 0.1 (≈ 0.24 µM) | 0.78 (≈ 1.87 µM) | 0.2 (≈ 0.479 µM) | 0.1 (≈ 0.24 µM) | 0.1 (≈ 0.24 µM) | 1.56 (≈ 3.74 µM) | 1.56 (≈ 3.74 µM) | 0.39 (≈ 0.934 µM) | 0.39 (≈ 0.934 µM)
CN1CCN(c2cc3c(cc2F)c(=O)c(C(=O)O)cn3-c2ccccc2F)CC1 | 0.39 (≈ 0.976 µM) | 12.5 (≈ 31.3 µM) | 0.78 (≈ 1.95 µM) | 12.5 (≈ 31.3 µM) | 0.78 (≈ 1.95 µM) | 1.56 (≈ 3.91 µM) | 1.56 (≈ 3.91 µM) | 6.2 (≈ 15.5 µM) | 6.2 (≈ 15.5 µM) | 1.56 (≈ 3.91 µM) | 0.78 (≈ 1.95 µM)
CC(=O)NC1CCN(c2cc3c(cc2F)c(=O)c(C(=O)O)cn3-c2ccc(F)cc2)C1 (stereo not given) | 0.78 (≈ 1.82 µM) | 1.56 (≈ 3.65 µM) | 3.1 (≈ 7.25 µM) | 0.78 (≈ 1.82 µM) | 0.78 (≈ 1.82 µM) | 0.1 (≈ 0.234 µM) | 0.39 (≈ 0.912 µM) | 6.2 (≈ 14.5 µM) | 6.2 (≈ 14.5 µM) | 0.39 (≈ 0.912 µM) | 1.56 (≈ 3.65 µM)
CN1CCN(c2cc3c(cc2F)c(=O)c(C(=O)O)cn3-c2cccc(F)c2)CC1 | 3.1 (≈ 7.76 µM) | 50 (≈ 125 µM) | 50 (≈ 125 µM) | 25 (≈ 62.6 µM) | 6.2 (≈ 15.5 µM) | 12.5 (≈ 31.3 µM) | 12.5 (≈ 31.3 µM) | 50 (≈ 125 µM) | 50 (≈ 125 µM) | 12.5 (≈ 31.3 µM) | 6.2 (≈ 15.5 µM)
COc1ccc(-n2cc(C(=O)O)c(=O)c3cc(F)c(N4CCN(C)CC4)cc32)cc1 | 12.5 (≈ 30.4 µM) | 100 (≈ 243 µM) | 50 (≈ 122 µM) | 50 (≈ 122 µM) | 50 (≈ 122 µM) | 12.5 (≈ 30.4 µM) | 12.5 (≈ 30.4 µM) | 100 (≈ 243 µM) | 200 (≈ 486 µM) | 50 (≈ 122 µM) | 50 (≈ 122 µM)
CN1CCN(c2cc3c(cc2F)c(=O)c(C(=O)O)cn3-c2ccc(O)cc2)CC1 | 0.05 (≈ 0.126 µM) | 0.39 (≈ 0.981 µM) | 0.39 (≈ 0.981 µM) | 0.2 (≈ 0.503 µM) | 0.1 (≈ 0.252 µM) | 0.05 (≈ 0.126 µM) | 0.1 (≈ 0.252 µM) | 0.39 (≈ 0.981 µM) | 0.39 (≈ 0.981 µM) | 0.2 (≈ 0.503 µM) | 0.2 (≈ 0.503 µM)

Further lines, results first:

MIC [1] [µg/mL] | MIC [2] [µg/mL] | MIC [3] [µg/mL] | MIC [4] [µg/mL] | MIC [5] [µg/mL] | MIC [6] [µg/mL] | MIC [7] [µg/mL] | MIC [8] [µg/mL] | MIC [9] [µg/mL] | MIC [10] [µg/mL] | MIC [11] [µg/mL] | SMILES
3.1 (≈ 6.73 µM) | 100 (≈ 217 µM) | 12.5 (≈ 27.2 µM) | 50 (≈ 109 µM) | 6.2 (≈ 13.5 µM) | 3.1 (≈ 6.73 µM) | 3.1 (≈ 6.73 µM) | 25 (≈ 54.3 µM) | 50 (≈ 109 µM) | 3.1 (≈ 6.73 µM) | 12.5 (≈ 27.2 µM) | CN1CCN(c2cc3c(cc2F)c(=O)c(C(=O)O)cn3-c2ccc(Br)cc2)CC1
0.2 (≈ 0.524 µM) | 12.5 (≈ 32.8 µM) | 1.56 (≈ 4.09 µM) | 3.1 (≈ 8.13 µM) | 0.78 (≈ 2.05 µM) | 0.78 (≈ 2.05 µM) | 0.78 (≈ 2.05 µM) | 3.1 (≈ 8.13 µM) | 6.2 (≈ 16.3 µM) | 0.78 (≈ 2.05 µM) | 1.56 (≈ 4.09 µM) | CN1CCN(c2cc3c(cc2F)c(=O)c(C(=O)O)cn3-c2ccccc2)CC1
0.78 (≈ 1.88 µM) | 100 (≈ 240 µM) | 1.56 (≈ 3.75 µM) | 12.5 (≈ 30.1 µM) | 1.56 (≈ 3.75 µM) | 1.56 (≈ 3.75 µM) | 1.56 (≈ 3.75 µM) | 6.2 (≈ 14.9 µM) | 12.5 (≈ 30.1 µM) | 1.56 (≈ 3.75 µM) | 1.56 (≈ 3.75 µM) | CN1CCN(c2cc3c(cc2F)c(=O)c(C(=O)O)cn3-c2ccc(Cl)cc2)CC1
0.39 (≈ 0.974 µM) | 1.56 (≈ 3.9 µM) | 1.56 (≈ 3.9 µM) | 1.56 (≈ 3.9 µM) | 0.39 (≈ 0.974 µM) | 0.1 (≈ 0.25 µM) | 0.1 (≈ 0.25 µM) | 3.1 (≈ 7.74 µM) | 6.2 (≈ 15.5 µM) | 0.39 (≈ 0.974 µM) | 1.56 (≈ 3.9 µM) | O=C(O)c1cn(-c2ccc(F)cc2)c2cc(N3CCC(O)CC3)c(F)cc2c1=O
